Results from ChEMBL document CHEMBL3751847, “Novel naphtho[2,1-d]oxazole-4,5-diones as NQO1 substrates with improved aqueous solubility: Design, synthesis, and in vivo antitumor evaluation” (Bioorg Med Chem, 2016).
Values after ≈ are worked out from the molar mass of the structure shown. Active and inactive are the calls of the source. No cut-off for these calls is given here.

Tests used:
[1] = Lipophilicity, log D of compound at pH 7.4; assay type: physicochemical; conditions: buffer
Procedure, shortened: (§1)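 Neutral aqueous solubility and log D at pH 7.4 by Avdeef–Bucher potentiometric titration on a Gemini Profiler.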

[2] = target: T1, NAD(P)H dehydrogenase [quinone] 1 (Homo sapiens, UniProt P15559); assay: Drug metabolism assessed as recombinant human NQO1-mediated NADPH oxidation to NADP+ per micromol of protein preincubated for 3 mins followed by NADPH addition measured at 2 s intervals for 5 mins by enzyme labelling instrument-based assay; assay type: ADME
Procedure, shortened: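 NADPH recycling assay: quinones 0.1–50 µmol·L-1 with recombinant human NQO1 1.4 µg/mL in 50 mmol·L-1 potassium phosphate pH 7.4, 3 min preincubation, reaction started with NADPH 400 µmol·L-1; A340 every 2 s for 5 min at 22–25 °C. Slopes from linear 20 s–1 min, compared with no-compound reactions; at least triplicate.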

[3] = Solubility of compound in diluted hydrochloric acid buffer solution at pH 3 at 25 deg C for 8 hrs; assay type: physicochemical
Procedure, shortened: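 Compounds shaken in diluted hydrochloric acid buffer at pH 3, 25 °C for 8 h.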

A549 [4] = assay: Cytotoxicity against human A549 cells expressing NQO1 after 2 hrs by MTT assay; assay type: functional, cell-based; conditions: A549, 2 h
Procedure, shortened: (§2)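 MTT assay: cells in RPMI 1640 + 10% FBS seeded at 10,000 cells/mL, attached 16 h, exposed to compound in triplicate for 2 h, washed out, then grown 72 h at 37 °C, 5% CO2; MTT 4 h, formazan in DMSO, A560. Dicoumarol cotreatment 25 µmol·L-1 for 2 h. IC50 from semilog plots of percent control.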

[5] = Intrinsic aqueous solubility of compound by Avdeef-Bucher potentiometric titration assay; assay type: physicochemical; conditions: aqueous solution; read-out: Intrinsic_solubility; procedure, shortened: as §1
[6] = target: T1, NAD(P)H dehydrogenase [quinone] 1; assay: Binding affinity to recombinant human NQO1 assessed as induction of ROS generation by measuring reduction of cytochrome C per min per mg of NQO1 by spectrophotometric analysis
Procedure, shortened: (§3)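 Superoxide via cytochrome c reduction at 550 nm: 30 µmol·L-1 cytochrome c, 0.2 mmol·L-1 NADPH, recombinant human NQO1 0.1–3.0 µg/mL, quinone 25 µmol·L-1 in 25 mmol·L-1 Tris-HCl pH 7.4 with 0.7 mg/mL BSA and 0.1% Tween-20; dicoumarol 25 µmol·L-1 where stated. Initial rates from linear 0–30 s; at least triplicate.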

A549 [7] = assay: Antitumor activity against human A549 cells xenografted in athymic nude mouse assessed as tumor growth inhibition at 30 mg/kg, iv administered every other day over 21 days relative to vehicle control; assay type: functional; conditions: 504 h, read-out: TGI
Procedure, shortened: (§4)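 Athymic nude mice (7–8 weeks) given 5 × 10^6 log-phase A549 cells in the flank; randomized at mean tumor ~100 mm3 (5 mice/group) to vehicle, 15 or 30 mg/kg test agent in dilute HCl buffer pH 3, or positive control in saline; tail-vein injection every other day for three weeks. Caliper volume = a × b²/2, measured daily; wet tumor weight after euthanasia. TGI from weight; T/C = RTV(treated)/RTV(control) × 100, RTV = VT/V0.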

A549 [8] = assay: Antitumor activity against human A549 cells xenografted in athymic nude mouse assessed as tumor proliferation rate at 30 mg/kg, iv administered every other day over 21 days relative to vehicle-treated control; assay type: functional; procedure, shortened: as §4
A549 [9] = assay: Antitumor activity against human A549 cells xenografted in athymic nude mouse assessed as tumor growth inhibition at 15 mg/kg, iv administered every other day over 21 days relative to vehicle control; assay type: functional, organism-based; procedure, shortened: as §4
A549 [10] = assay: Cytotoxicity against human A549 cells expressing NQO1 after 2 hrs in presence of dicoumarol by MTT assay; assay type: functional, cell-based; conditions: A549, 2 h; procedure, shortened: as §2
[11] = Cytotoxicity against human L02 cells after 2 hrs by MTT assay; assay type: cell-based; conditions: L02, 2 h; procedure, shortened: as §2
Mus musculus [12] = assay: Toxicity in athymic nude mouse assessed as body weight loss at 15 to 30 mg/kg, iv administered every other day over 21 days relative to vehicle control; assay type: organism-based; conditions: in vivo, 504 h
Procedure, shortened: (§5)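 A549 xenograft nude mice, 5/group, dosed 15 or 30 mg/kg by tail vein every other day for three weeks in dilute HCl buffer pH 3; vehicle group as reference. Body weight tracked over treatment; liver examined for toxic signs.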

A549 [13] = assay: Antitumor activity against human A549 cells xenografted in athymic nude mouse assessed as tumor volume at 30 mg/kg, iv administered every other day over 21 days (reference value: 1085.8 +/- 298.3 mm'3); assay type: functional; procedure, shortened: as §4
A549 [14] = assay: Ratio of IC50 for human A549 cells expressing NQO1 in presence of NQO1 inhibitor dicoumarol to IC50 for human A549 cells expressing NQO1 in absence of NQO1 inhibitor dicoumarol; assay type: functional
Procedure, shortened: (§6)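 IC50 ratios from the 2 h-exposure/72 h MTT assay: A549 IC50 with 25 µmol·L-1 dicoumarol cotreatment divided by IC50 without; or H596 IC50 divided by A549 IC50.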

Mus musculus [15] = assay: Hepatotoxicity in athymic nude mouse at 15 to 30 mg/kg, iv administered every other day over 21 days relative to vehicle control; assay type: toxicity, organism-based; conditions: in vivo, 504 h; procedure, shortened: as §5
[16] = Selectivity ratio of IC50 for NQO1-deficient human NCI-H596 cells to IC50 for human A549 cells expressing NQO1; assay type: cell-based; procedure, shortened: as §6
[17] = target: T1, NAD(P)H dehydrogenase [quinone] 1; assay: Binding affinity to recombinant human NQO1 assessed as induction of ROS generation by measuring reduction of cytochrome C per min per mg of NQO1 by spectrophotometric analysis in presence of NQO1 inhibitor dicoumarol; procedure, shortened: as §3
NCI-H596 = assay: Cytotoxicity against NQO1-deficient human NCI-H596 cells after 2 hrs by MTT assay; assay type: cell-based; conditions: NCI-H596, 2 h; procedure, shortened: as §2

T1 sequence (P15559 whole entry): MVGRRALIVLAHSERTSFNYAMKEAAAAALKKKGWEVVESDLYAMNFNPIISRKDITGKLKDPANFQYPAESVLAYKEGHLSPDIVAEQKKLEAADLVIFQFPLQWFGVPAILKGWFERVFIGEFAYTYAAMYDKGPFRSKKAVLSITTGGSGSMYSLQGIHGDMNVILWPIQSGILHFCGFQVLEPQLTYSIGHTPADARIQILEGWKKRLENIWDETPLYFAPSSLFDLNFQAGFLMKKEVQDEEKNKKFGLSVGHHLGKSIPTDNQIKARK

| SMILES | logD [1] | Drug metabolism [2] [µmol/min] | solubility at 8 h [3] [µg/mL] | IC50 (A549 [4]) [µM] | also measured |
| --- | --- | --- | --- | --- | --- |
| O=C1C(=O)c2nc(CNc3cccc(F)c3)oc2-c2ccccc21 | 3.18 | 1391 | < 100 | 5.2 | solubility [5]: 44 µg/mL (≈ 137 µM) |
| O=C1C(=O)c2nc(CNc3ccc(Cl)cc3)oc2-c2ccccc21 | 2.65 | 1522 | < 100 | 19 | solubility [5]: 38 µg/mL (≈ 112 µM) |
| CC1(C)CCC2=C(O1)c1ccccc1C(=O)C2=O [LAPACHONE] | 2.85 | 1210 | < 100 | 3.7 | Activity [6]: Active; inhibition in vivo at 30 mg/kg (A549 [7]): 70.1%; T/C (A549 [8]): 29.5% |
| CCc1nc2c(o1)-c1ccccc1C(=O)C2=O |  | 955 |  | 7.6 |  |
| COc1ccc(NCc2nc3c(o2)-c2ccccc2C(=O)C3=O)cc1 |  | 1063 | > 100 | 13 |  |
| Cc1ccc(NCc2nc3c(o2)-c2ccccc2C(=O)C3=O)cc1 |  | 968 | > 100 | 12 |  |
| O=C1C(=O)c2nc(CN3CCN(c4ccccc4)CC3)oc2-c2ccccc21 |  | 1139 | > 100 | 7.6 |  |
| COc1ccccc1NCc1nc2c(o1)-c1ccccc1C(=O)C2=O |  | 990 | > 100 | 11 |  |
| COc1cccc(NCc2nc3c(o2)-c2ccccc2C(=O)C3=O)c1 |  | 955 | > 100 | 15 |  |
| CN(C)Cc1nc2c(o1)-c1ccccc1C(=O)C2=O |  | 939 | > 100 | 8.7 |  |
| O=C1C(=O)c2nc(CN3CCN(Cc4ccccc4)CC3)oc2-c2ccccc21 | 1.88 | 1360 | > 500 | 4.6 | TGI (A549 [9]): Active; Activity [6]: Active; IC50 (A549 [10]): 64 µM; IC50 [11]: 70 µM; inhibition in vivo at 30 mg/kg (A549 [7]): 55.6%; Activity (Mus musculus [12]): Non-toxic; Activity (A549 [13]): 440.8 mm3; Ratio IC50 (A549 [14]): >7; Activity (Mus musculus [15]): Non-toxic; Ratio IC50 [16]: > 12; Activity [17]: Not Active; IC50 (NCI-H596): 57 µM; solubility [5]: 125 µg/mL (≈ 323 µM); T/C (A549 [8]): 41.4% |
| Cc1nc2c(o1)-c1ccccc1C(=O)C2=O |  | 1202 |  | 20 |  |
| O=C1C(=O)c2nc(CN3CCOCC3)oc2-c2ccccc21 |  | 686 | > 100 | 6.9 |  |
